# Measured values pooled from the literature.
# Each line is one published result; the experiments were not run side by side.
# Cell line: MCF7
# Observed: cell growth or viability
SMILES,method,time,IC50
CCCNC(=S)N/N=C/c1cccc2cc3ccccc3nc12,MTT,48 h,48.1 µM
O=C1Nc2ccccc2C1=Nc1ccc(Cl)cc1,MTT,48 h,72.3 µM
O=[N+]([O-])c1cc(I)c(O)c(C=NNc2ccc(C(F)(F)F)cc2)c1,MTT,24 h,8.56 µM
CC(=O)c1nc2ccccc2n1Cc1cn([C@@H]2OC[C@@H](O)[C@H](O)[C@H]2O)nn1,LDH,48 h,2.08 µM
O=C1CSC(=Nc2cc([N+](=O)[O-])ccc2[N+](=O)[O-])N1c1nnc(-c2ccc(C(F)(F)F)cc2N=C2SCC(=O)N2c2cc([N+](=O)[O-])ccc2[N+](=O)[O-])s1,MTT,,83.4 µM
O=C(O)c1cn(Cc2ccc(C(F)(F)F)cc2)c2ccc(Oc3ccccc3)cc2c1=O,MTT,24 h,38.5 µM
C/C(=N\c1nc(N)nc(/N=C(\C)c2c(O)c3ccccc3oc2=O)n1)c1c(O)c2ccccc2oc1=O,MTT,48 h,6.68 µM
CN(C)C(=O)Nc1nc2c(Cl)cc(Cl)cc2c(=O)n1-c1ccccc1,MTT,48 h,> 200 µM
O=C1C(=Nc2ccc(Cl)cc2)c2ccccc2N1Cc1ccc([N+](=O)[O-])cc1,MTT,48 h,2.65 µM
Cc1cccc([N+](=O)[O-])c1N=C1SCC(=O)N1c1nnc(-c2ccc(C(F)(F)F)cc2N=C2SCC(=O)N2c2c(C)cccc2[N+](=O)[O-])s1,MTT,,53.2 µM
NNc1nc2c(Cl)cc(Cl)cc2c(=O)n1-c1ccc(Cl)cc1,MTT,48 h,> 200 µM
COc1ccc(N(Cc2csc(-c3ccc(Br)cc3)n2)C(=O)CCCCCC(=O)NO)cc1,MTT,72 h,9.21 µM
CC(C)c1cccc(C(C)C)c1N=C1C(=O)N(Cc2ccccc2)c2ccccc21,MTT,48 h,12.6 µM
O=C1CS/C(=N\c2ccccc2O)N1c1nnc(-c2ccc(C(F)(F)F)cc2/N=C2\SCC(=O)N2c2ccccc2O)s1,MTT,,32.4 µM
COc1cc(N=C2C(=O)Nc3ccccc32)cc(OC)c1,MTT,48 h,16.2 µM
CO[C@H]1[C@H](O[C@H]([C@H]2O[C@@H](n3ccc(=O)[nH]c3=O)[C@H](O)[C@@H]2O)[C@H](NCCCNC(=O)[C@@H](NC(=O)[C@@H](NC(=O)N[C@H](C(=O)O)C(C)C)[C@@H]2CCN=C(N)N2)[C@@H](O)C(C)C)C(=O)O)O[C@H](CN)[C@H]1O,WST-1,,> 35 µM
COc1ccccc1-n1cc(CNC(=O)[C@@]2(C)[C@H](O)CC[C@@]3(C)[C@H]2CC[C@]2(C)[C@@H]3C(=O)C[C@@H]3[C@@H]4[C@@H](C)[C@H](C)CC[C@]4(C)CC[C@]32C)nn1,MTT,24 h,73.4 µM
Clc1ccc(Cn2nc(-c3nc(-c4ccccc4)no3)c3ccccc32)c(Cl)c1,,48 h,66.5 µM
O=C1CS/C(=N\c2cc(C(F)(F)F)ccc2-c2nnc(N3C(=O)CS/C3=N\c3ccc(F)c(O)c3)s2)N1c1ccc(F)c(O)c1,MTT,,25.8 µM
Cc1nc2ccc(-c3ccc(F)c(F)c3)cc2c(O)c1C(=O)O,MTT,48 h,≥ 100 µM
C[C@H]1[C@H](C)CC[C@]2(C(=O)O)CC[C@]3(C)C(=CC[C@@H]4[C@@]5(C)CC[C@H](O)C(C)(C)[C@@H]5CC[C@]43C)[C@H]12,MTT,24 h,27.3 µM
C[C@H]1[C@H](C)CC[C@]2(C)CC[C@]3(C)C(=CC(=O)[C@@H]4[C@@]5(C)CC[C@@H](O)[C@](C)(C(=O)NCc6cn(-c7cccc(Br)c7)nn6)[C@@H]5CC[C@]43C)[C@H]12,MTT,24 h,67 µM
CC(=O)O[C@H]1C(=O)[C@@]2(C)[C@H]([C@H](OC(=O)c3ccccc3)[C@]3(O)C[C@H](OC(=O)[C@H](O)[C@@H](NC(=O)c4ccccc4)c4ccccc4)C(C)=C1C3(C)C)[C@]1(OC(C)=O)CO[C@@H]1C[C@@H]2O,,,0.00751 µM
O=c1[nH]cc(F)c(=O)[nH]1,MTT,48 h,11.3 µM
COc1cccc2c1C(=O)c1c(O)c3c(c(O)c1C2=O)C[C@@](O)(C(=O)CO)C[C@@H]3O[C@H]1C[C@H](N)[C@H](O)[C@H](C)O1,MTT,,5.8 µg/mL
Cc1ccc(NNc2nc3c(Cl)cc(Cl)cc3c(=O)n2-c2ccccc2)cc1,MTT,48 h,> 200 µM
C/C(=N\C(=N)/N=C(\C)c1c(O)c2ccccc2oc1=O)c1c(O)c2ccccc2oc1=O,MTT,48 h,19.6 µM
CC(=O)O[C@@H]1[C@@H](OC(C)=O)[C@H](OC(C)=O)CO[C@H]1n1cc(Cn2c(C(C)=O)nc3ccccc32)nn1,LDH,48 h,2.73 µM
CCCCCCCNC1=C(n2cncn2)C(=O)c2ccccc2C1=O,MTT,24 h,22.3 µg/mL
CC(=O)O[C@H]1C(=O)[C@@]2(C)[C@H]([C@H](OC(=O)c3ccccc3)[C@]3(O)C[C@H](OC(=O)[C@H](O)[C@@H](NC(=O)c4ccccc4)c4ccccc4)C(C)=C1C3(C)C)[C@]1(OC(C)=O)CO[C@@H]1C[C@@H]2O,MTT,48 h,> 100 µM
CC(=NNC(=O)c1cc(-c2ccccc2)n(-c2ccc(S(N)(=O)=O)cc2)n1)c1ccc(Br)cc1,fluorescence,48 h,35.4 µM
Cc1cccc(N=C2C(=O)N(Cc3cccc(Cl)c3)c3ccccc32)c1,MTT,48 h,2.12 µM
COc1ccc(C=NNC(=O)c2cc(-c3ccccc3)n(-c3ccc(S(N)(=O)=O)cc3)n2)cc1OC,fluorescence,48 h,21.1 µM
O=C(C=Cc1ccc(OCCOc2ccc(C=CC(=O)c3cccs3)cc2)cc1)c1cccs1,MTT,48 h,11.5 µM
O=C(O)c1nn(Cc2ccc(Cl)cc2Cl)c2ccccc12,,48 h,113 µM
COc1cccc(NC(=S)N/N=C/c2cccc3cc4ccccc4nc23)c1,MTT,48 h,> 50 µM
COc1cccc2c1C(=O)c1c(O)c3c(c(O)c1C2=O)C[C@@](O)(C(=O)CO)C[C@@H]3O[C@H]1C[C@H](N)[C@H](O)[C@H](C)O1,MTT,48 h,8.87 µM
O=C1Nc2ccccc2/C1=N/N=C/c1cccc([N+](=O)[O-])c1,MTT,24 h,48.9 µg/mL
Cc1noc(-c2nn(Cc3ccc(Cl)cc3Cl)c3ccccc23)n1,,48 h,47.5 µM
C=CCN1C(=O)C(=Nc2cccc(C)c2)c2ccccc21,MTT,48 h,> 100 µM
O=C1C(Cl)=C(n2ccnc2)C(=O)c2ccccc21,MTT,24 h,48.8 µg/mL
CC(=O)c1nc2ccccc2n1Cc1cn([C@@H]2O[C@H](CO)[C@H](O)[C@H](O)[C@H]2O)nn1,LDH,48 h,2.89 µM
CN(C)c1ccc(Nc2nc(-c3ccncc3)nc3c2CC(N)CC3)cc1 (centres unmarked),MTT,,15.8 µM
COC(=O)c1ccc2c(c1)NC(=O)/C2=C(\Nc1ccc(N(C)C(=O)CN2CCN(C)CC2)cc1)c1ccccc1,MTT,24 h,0.98 µM
CN1CCc2c(c3ccccc3n2Cc2ccc(C(=O)NO)cc2)C1,CCK-8,48 h,27.4 µM
CNC(=O)c1cc(Oc2ccc(NC(=O)Nc3ccc(Cl)c(C(F)(F)F)c3)cc2)ccn1,MTT,48 h,7.06 µM
CC(C)c1cccc(C(C)C)c1N=C1C(=O)Nc2ccccc21,MTT,48 h,0.69 µM
Cc1nnc(-c2nn(Cc3ccc(Cl)cc3Cl)c3ccccc23)o1,,48 h,19.8 µM
CCOC(=O)C(=CNc1ccc(Oc2ccccc2)cc1)C(=O)OCC,MTT,,≥ 200 µM
CC(C)Cc1ccc([C@H](C)C(=O)O)cc1,SRB,72 h,399 µM
CCOC(=O)c1c(C)nc2ccc(-c3ccc(F)c(F)c3)cc2c1O,MTT,48 h,12 µM
Nc1ccn([C@@H]2O[C@H](CO)[C@@H](O)C2(F)F)c(=O)n1,MTT,48 h,1.59 µg/mL
O=C(NCc1ccc(OC(F)(F)F)cc1)c1cn(Cc2ccc(F)cc2)c2ccc(Oc3ccccc3)cc2c1=O,MTT,48 h,79.6 µM
O=C(NO)Nc1nc2c(Cl)cc(Cl)cc2c(=O)n1-c1ccccc1,MTT,48 h,> 200 µM
O=C1C(=Nc2ccccc2I)c2ccccc2N1Cc1ccc(Br)cc1,MTT,48 h,8.79 µM
O=[N+]([O-])c1cc(I)c(O)c(C=NNc2ccc(Cl)cc2)c1,MTT,24 h,14 µM
